Converted amounts (≈) assume the structure as drawn.
Tests used:
[1] = Solubility of the compound in alphaMEM containing 5% FCS and 1% DMSO by HPLC analysis; type: physicochemical
Procedure, shortened: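 Saturated drug solutions were incubated at 37 °C in αMEM with 5% FCS and 1% DMSO. Dissolved drug was quantified by HPLC.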

HCT-116 [2] = experiment: Cytotoxicity against human HCT116 cells incubated for 4 hrs under anaerobic condition measured after 5 days by sulforhodamine B assay; type: functional, cell-based
Procedure, shortened: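 STR-authenticated, mycoplasma-free HCT116 cells in αMEM + 5% FCS were seeded at 700 cells/well and allowed 2 h to attach. Drug was added from DMSO stocks (<1% DMSO) in serial 3-fold dilutions for 4 h, oxic or anoxic (Pd-catalyst anaerobic chamber, medium pre-equilibrated ≥3 days). After washing, cells regrew for 5 days before SRB staining and IC50 determination.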

HCT-116 [3] = experiment: Hypoxic cytotoxicity ratio of IC50 for human HCT116 cells under oxic condition to IC50 for human HCT116 cells under anoxic condition
Procedure, shortened: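 HCT116 cells, 700 per well and attached 2 h, got a 4 h exposure to 3-fold serial dilutions (<1% DMSO) under air or in a Pd-catalyst anaerobic chamber with pre-equilibrated medium. Cells were washed, regrown 5 days, and stained with sulforhodamine B to give IC50. HCR = oxic IC50 / anoxic IC50.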

HCT-116 [4] = experiment: (§1) Hypoxia radiosensitization activity in human HCT116 cells assessed as survival ratio by measuring ratio of cell survival with 15 Gy radiation in absence to presence of compound at anoxic IC50 preincubated for 1 hr followed by 15 Gy irradiation measured after 10 days by methylene blue staining-based cell counting method; type: functional
Procedure, shortened: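 Anoxic HCT116 cells were seeded at 10^5/well and treated at the anoxic IC50 concentration for 1 h at room temperature. They were irradiated with 15 Gy (60Co, ~2 Gy/min) in a sealed steel box, then plated clonogenically. Colonies of >50 cells were counted […]. SR15 = survival with radiation / survival with drug + radiation.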

HCT-116 [5] = experiment: (§2) Hypoxia radiosensitization activity in human HCT116 cells assessed as sensitizer enhancement ratio by measuring ratio of radiation dose for 1% survival in absence to presence of compound at 2.76 mM preincubated for 1 hr followed by irradiation measured after 10 days by methylene blue staining-based cell counting method; type: functional
HCT-116 [6] = experiment: as §2, with “method relative to misonidazole” for “method”; type: functional
HCT-116 [7] = experiment: as §1, with “with” for “with 15 Gy”, “2.76 mM” for “anoxic IC50”, “6 to 29” for “15”; type: functional
HCT-116 [8] = experiment: as §1, with “with” for “with 15 Gy”, “2.76 mM” for “anoxic IC50”, “6 to 29” for “15”, “method relative to misonidazole” for “method”; type: functional
HCT-116 [9] = experiment: Cytotoxicity against human HCT116 cells at anoxic IC50 incubated for 1 hr at 21 degC by clonogenic survival assay; conditions: hct-116, 1 h
HCT-116 [10] = experiment: Hypoxia radiosensitization activity in human HCT116 cells assessed as sensitizer enhancement ratio by measuring ratio of radiation dose for 1% survival in absence to presence of compound at 1 mM […] measured after 10 days by methylene blue staining-based cell counting method; type: functional
HCT-116 [11] = experiment: as §2, with “1” for “2.76”, “method relative to misonidazole” for “method”; type: functional
HCT-116 [12] = experiment: as §1, with “with” for “with 15 Gy”, “1 mM” for “anoxic IC50”, “6 to 29” for “15”; type: functional
HCT-116 [13] = experiment: as §1, with “with” for “with 15 Gy”, “1 mM” for “anoxic IC50”, “6 to 29” for “15”, “method relative to misonidazole” for “method”; type: functional
Mus musculus [14] = experiment: Drug level in NIH-III mouse assessed as maximum achievable dose at 10 ml/kg, iv; type: ADME; conditions: in vivo
Procedure, shortened: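 Non-tumor-bearing female NIH-III mice (~20 g) received freshly prepared solutions i.v. at 10 mL/kg in 0.9% saline with 1% DMSO, or saline with 2 molar equivalents NaHCO3 for phosphate prodrugs. MAD was the maximum dose that dissolved in the injection volume.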

Plasma = experiment: Cmax in plasma of NIH-III mouse xenografted with human HCT116 cells at 2.20 mmol/kg, iv administered as single dose by HPLC analysis; type: ADME, organism-based; design: dose 2.2 mmol/kg, route intravenous; conditions: in vivo
Procedure, shortened: (§3)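 Female NIH-III mice bearing subcutaneous HCT116 xenografts (10^6 cells inoculated). At ca. 300 mm3 tumor size, a single i.v. dose was given at the MAD or 75% of the MTD. Vehicle was 0.9% saline with 1% DMSO, or saline with 2 molar equivalents NaHCO3 for phosphate prodrugs. Plasma and tumor were sampled at multiple times by cardiac puncture and excision, assayed by HPLC, and analysed noncompartmentally.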

[15] = Tmax in plasma of NIH-III mouse xenografted with human HCT116 cells at 2.20 mmol/kg, iv administered as single dose by HPLC analysis; type: ADME, organism-based; conditions: 2.2 mmol/kg
Procedure, shortened: (§4)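 Female NIH-III mice bearing subcutaneous HCT116 tumors (10^6 cells; ~300 mm3) got a single i.v. dose at the MAD or 75% of the MTD. Vehicle was saline with 1% DMSO, or saline with 2 equivalents of NaHCO3 for the phosphates. Plasma and tumor were sampled at multiple times by cardiac puncture and excision, drug was measured by HPLC, and Tmax came from noncompartmental analysis.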

[16] = Cmax in tumor of NIH-III mouse xenografted with human HCT116 cells at 2.20 mmol/kg, iv administered as single dose by HPLC analysis; type: ADME, organism-based, Neoplasm; design: dose 2.2 mmol/kg, route intravenous; conditions: in vivo; procedure, shortened: as §3
[17] = Tmax in tumor of NIH-III mouse xenografted with human HCT116 cells at 2.20 mmol/kg, iv administered as single dose by HPLC analysis; type: ADME, organism-based, Neoplasm; conditions: 2.2 mmol/kg; procedure, shortened: as §4
HCT-116 [18] = experiment: In vivo hypoxia radiosensitization activity in human HCT116 cells xenografted in NIH-III mouse assessed as survival ratio by measuring ratio of cell survival with 12.5 Gy radiation in absence to presence of compound at 2.20 mmol/kg, iv pretreated as single dose for 10 mins followed by irradiation measured after 18 hrs by excision assay; type: functional
[19] = Electrophilicity of the compound in pH 7 phosphate buffer assessed as one-electron reduction potential
Procedure, shortened: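 The one-electron reduction potential was set by pulse radiolysis equilibria at pH 7.0 (2.5 mM phosphate), established within 20 µs against benzylviologen, methylviologen or triquat. ΔE came from equilibrium constants via the Nernst equation, at three concentration ratios and 22 ± 2 °C.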

Mus musculus [20] = experiment: Toxicity in NIH-III mouse xenografted with human HCT116 cells assessed as change in body weight with 12.5 Gy radiation at 2.20 mmol/kg, iv administered as single dose; conditions: in vivo
HCT-116 [21] = experiment: as §1, with “with” for “with 15 Gy”, “0.7 mM” for “anoxic IC50”, “6 to 29” for “15”; type: functional
HCT-116 [22] = experiment: as §1, with “with” for “with 15 Gy”, “0.7 mM” for “anoxic IC50”, “6 to 29” for “15”, “method relative to misonidazole” for “method”; type: functional
HCT-116 [23] = experiment: as §1, with “with” for “with 15 Gy”, “0.52 mM” for “anoxic IC50”, “6 to 29” for “15”; type: functional
HCT-116 [24] = experiment: as §1, with “with” for “with 15 Gy”, “0.52 mM” for “anoxic IC50”, “6 to 29” for “15”, “method relative to misonidazole” for “method”; type: functional
HCT-116 [25] = experiment: as §2, with “0.82” for “2.76”, “method relative to misonidazole” for “method”; type: functional
HCT-116 [26] = experiment: as §2, with “0.82” for “2.76”; type: functional
HCT-116 [27] = experiment: as §1, with “with” for “with 15 Gy”, “0.82 mM” for “anoxic IC50”, “6 to 29” for “15”; type: functional
HCT-116 [28] = experiment: as §1, with “with” for “with 15 Gy”, “0.82 mM” for “anoxic IC50”, “6 to 29” for “15”, “method relative to misonidazole” for “method”; type: functional

For `Cc1ncc([N+](=O)[O-])n1CCS(=O)(=O)NCCCN1CCOCC1`, the solubility [1] was over 55.2 mM, the IC50 (HCT-116 [2]) was 2800 µM and the “Ratio IC50” value (HCT-116 [3]) was 0.8. The Ratio (HCT-116 [4]) was 8, the Ratio (HCT-116 [5]) was 1.68 and the “fold change (FC)” value (HCT-116 [6]) was 1.2. The Ratio (HCT-116 [7]) was 28, the “fold change (FC)” value (HCT-116 [8]) was 3.96 and the Activity (HCT-116 [9]) was “Non-Toxic”.

In the case of `O=C(Cn1ccnc1[N+](=O)[O-])NCCO` [ETANIDAZOLE], the solubility [1] is reported as over 200 mM, the IC50 (HCT-116 [2]) is reported as 1000 µM and the “Ratio IC50” value (HCT-116 [3]) is reported as 19. The Ratio (HCT-116 [10]) was 1.339, the Ratio (HCT-116 [4]) was 7 and the “fold change (FC)” value (HCT-116 [11]) was 0.95. The Ratio (HCT-116 [12]) was 4.6, the “fold change (FC)” value (HCT-116 [13]) was 0.75 and the Drug uptake (Mus musculus [14]) was 2.2 mmol/kg. For the same compound, the Cmax (Plasma) was 3640 µM, the Tmax [15] was 5 min and the Cmax [16] was 800 µM. The Tmax [17] was 5 min, the Ratio (HCT-116 [18]) was 8 and the Activity [19] was -388 mV. For the same compound, the Activity (HCT-116 [9]) was “Non-Toxic” and the Activity (Mus musculus [20]) was “Non-Toxic”.

For `Cc1ncc([N+](=O)[O-])n1CCS(=O)(=O)NCCN1CCCC1`, the Ratio (HCT-116 [21]) was 13.6, the “fold change (FC)” value (HCT-116 [22]) was 1.51 and the Activity (HCT-116 [9]) was “Non-Toxic”.

For `COCCNS(=O)(=O)Cn1cnc([N+](=O)[O-])c1`, the Ratio (HCT-116 [23]) was 1.3, the “fold change (FC)” value (HCT-116 [24]) was 0.44 and the Activity (HCT-116 [9]) was “Non-Toxic”.

For `Cc1ncc([N+](=O)[O-])n1CCS(=O)(=O)NCCN(C)C`, the “fold change (FC)” value (HCT-116 [25]) was 1.06, the solubility [1] was 46.8 mM (≈ 14.3 mg/mL) and the IC50 (HCT-116 [2]) was 800 µM. The “Ratio IC50” value (HCT-116 [3]) was 6, the Ratio (HCT-116 [4]) was 11 and the Ratio (HCT-116 [26]) was 1.57. For the same compound, the Ratio (HCT-116 [27]) was 14.9, the “fold change (FC)” value (HCT-116 [28]) was 1.51 and the Activity (HCT-116 [9]) was “Non-Toxic”.
